Results as given in ChEMBL document CHEMBL4382256, “Design and Synthesis of Marine Phidianidine Derivatives as Potential Immunosuppressive Agents” (J Med Chem, 2018).
pIC50: −log10 of the molar value. Calls of active or inactive are those of the source. No cut-off for these calls is given here.

Columns and labels:
[1] = Cytotoxicity against BALB/c mouse splenocytes after 48 hrs by CCK-8 assay; assay type: cell-based, Splenocyte
Procedure, shortened: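 Fresh female BALB/c splenocytes (1×10^6 cells), RBC-depleted with ammonium chloride, cultured in triplicate in RPMI 1640/10% FBS with penicillin/streptomycin at 37 °C, 5% CO2 for 48 h with or without compound (DMSO stock diluted in medium). CCK-8 added, 6-8 h further incubation, absorbance 450 nm (570 nm calibration). CC50 from log(inhibitor) vs normalized response non-linear fit.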

[2] = test system: Splenocyte; experiment: (§1) Immunosuppressive activity in BALB/c mouse splenocytes assessed as inhibition of concanavalin A stimulated T-cell proliferation by measuring [3H]-thymidine uptake preincubated for 48 hrs followed by concanavalin A stimulation and [3H]-thymidine addition for 8 hrs measured after 48 hrs by beta-scintillation counting analysis; assay type: functional, cell-based
Procedure, shortened: (§2)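 Female BALB/c splenocytes (5×10^5 cells), triplicate, with or without compound, stimulated with Con A 5 μg/ml (T cells) or LPS (E. coli 055:B5) 10 μg/ml (B cells). Culture 48 h at 37 °C, 5% CO2. Pulsed 8 h with 0.5 μCi/well [3H]thymidine, harvested to glass fiber filters, beta scintillation counted. IC50 from log(inhibitor) vs normalized response non-linear fit.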

[3] = test system: Splenocyte; experiment: as §1, with “LPS-stimulated B-cell” for “concanavalin A stimulated T-cell”, “LPS” for “concanavalin A”; assay type: functional, cell-based; procedure, shortened: as §2
[4] = test system: Splenocyte; experiment: as §1, with “uptake at 50 uM” for “uptake”; assay type: functional, cell-based
Procedure, shortened: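 Female BALB/c splenocytes (5×10^5 cells), triplicate, compound at 50 μM, Con A 5 μg/ml stimulation, 48 h at 37 °C, 5% CO2. Pulsed 8 h with 0.5 μCi/well [3H]thymidine, harvested to glass fiber filters, counted by beta scintillation.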

[5] = organism: Mus musculus; experiment: Immunosuppressive activity in BALB/c mouse CD4-positive T cells assessed as inhibition of anti-CD3/CD28 stimulated cell proliferation at 1 to 10 uM after 48 hrs by [3H]-thymidine uptake assay; assay type: functional
Procedure, shortened: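 CD4+ T cells isolated from BALB/c spleen by immunomagnetic negative selection (purity >98%). 4×10^5 cells/well on plate-coated anti-CD3 (5 μg/ml) plus anti-CD28 (2 μg/ml), with or without compound at 10, 3 and 1 μM, for 48 h. Proliferation read by 0.5 μCi/well [3H]thymidine pulse.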

[6] = organism: Mus musculus; experiment: Immunosuppressive activity in BALB/c mouse CD4-positive T cells assessed as decrease in anti-CD3/CD28 stimulated IL-2 production at 1 to 10 uM after 24 hrs by ELISA; assay type: functional
Procedure, shortened: (§3)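 Purified splenic CD4+ T cells (negative selection, >98% pure) stimulated with anti-CD3 (5 μg/ml) plus anti-CD28 (2 μg/ml), with or without compound at 10, 3 and 1 μM, for 24 h. Supernatant IL-2 and IFN-γ measured by mouse ELISA kits.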

[7] = organism: Mus musculus; experiment: Immunosuppressive activity in BALB/c mouse CD4-positive T cells assessed as decrease in anti-CD3/CD28 stimulated IFN-gamma production at 1 to 10 uM after 24 hrs by ELISA; assay type: functional; procedure, shortened: as §3
[8] = Immunosuppressive activity in BALB/c mouse CD4-positive T cells assessed as anti-CD3/CD28 stimulated CD25 expression at 10 uM by phycoerythrin staining-based flow cytometric analysis (reference value: 52.5%); assay type: functional
Procedure, shortened: (§4)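 Purified splenic CD4+ T cells stimulated with anti-CD3 (5 μg/ml) plus anti-CD28 (2 μg/ml) with or without compound at 10, 3 or 1 μM. Cells washed in PBS, stained with fixable viability dye eFluor 780 for 30 min at 4 °C, Fc-blocked with anti-CD16/CD32, stained with PE-CD25. CD25+ percentage read by flow cytometry.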

[9] = Immunosuppressive activity in BALB/c mouse CD4-positive T cells assessed as anti-CD3/CD28 stimulated CD25 expression at 3 uM by phycoerythrin staining-based flow cytometric analysis (reference value: 52.5%); assay type: functional; procedure, shortened: as §4
[10] = Immunosuppressive activity in BALB/c mouse CD4-positive T cells assessed as anti-CD3/CD28 stimulated CD25 expression at 1 uM by phycoerythrin staining-based flow cytometric analysis (reference value: 52.5%); assay type: functional; procedure, shortened: as §4
[11] = organism: Mus musculus; experiment: Immunosuppressive activity in BALB/c mouse CD19-positive B cells assessed as inhibition of anti-IgM/CD40 stimulated cell proliferation at 1 to 10 uM after 48 hrs by [3H]-thymidine uptake assay; assay type: functional
Procedure, shortened: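 CD19+ B cells purified from BALB/c spleen by negative selection (purity >98%). Stimulated with F(ab')2 anti-mouse IgM (10 μg/ml) plus hamster anti-mouse CD40 (1 μg/ml), with or without compound at 10, 3 and 1 μM, 48 h. Proliferation by 0.5 μCi/well [3H]thymidine pulse.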

[12] = organism: Mus musculus; experiment: Immunosuppressive activity in BALB/c mouse CD19-positive B cells assessed as decrease in anti-IgM/CD40 stimulated IL-6 levels at 1 to 10 uM after 24 hrs by ELISA; assay type: functional
Procedure, shortened: (§5)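 Purified splenic CD19+ B cells (negative selection, >98% pure) stimulated with F(ab')2 anti-IgM (10 μg/ml) plus anti-CD40 (1 μg/ml), with or without compound at 10, 3 and 1 μM, 24 h. Supernatant IL-6 and IL-10 measured by mouse ELISA kits.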

[13] = organism: Mus musculus; experiment: Immunosuppressive activity in BALB/c mouse CD19-positive B cells assessed as increase in anti-IgM/CD40 stimulated IL-10 levels at 1 to 10 uM after 24 hrs by ELISA; assay type: functional; procedure, shortened: as §5
[14] = Immunosuppressive activity in BALB/c mouse CD19-positive B cells assessed as inhibition of anti-IgM/CD40 -induced decrease in IgD expression by measuring mean fluorescence intensity at 10 uM by allophycocyanin staining-based flow cytometric analysis (reference value: 5084); assay type: functional
[15] = Immunosuppressive activity in BALB/c mouse CD19-positive B cells assessed as inhibition of anti-IgM/CD40 -induced decrease in IgD expression by measuring mean fluorescence intensity at 3 uM by allophycocyanin staining-based flow cytometric analysis (reference value: 5084); assay type: functional
[16] = Immunosuppressive activity in BALB/c mouse CD19-positive B cells assessed as inhibition of anti-IgM/CD40 -induced decrease in IgD expression by measuring mean fluorescence intensity at 1 uM by allophycocyanin staining-based flow cytometric analysis (reference value: 5084); assay type: functional

| Structure (SMILES) | CC50 at 48 h [1] | pIC50 [2] | pIC50 [3] | further results |
| --- | --- | --- | --- | --- |
| COc1cc(C(=O)O/N=C(\N)Cc2c[nH]c3ccccc23)cc(OC)c1OC | 10.1 µM | 4.92 | 5.17 |  |
| COc1cc(OC)cc(-c2nc(Cc3c[nH]c4ccccc34)no2)c1 | > 50 µM | < 4.30 | 4.86 |  |
| CCCCc1ccc(-c2nc(Cc3c[nH]c4ccccc34)no2)cc1 | 8.2 µM | 4.95 | 5.01 |  |
| CCCCc1nc(Cc2c[nH]c3ccccc23)no1 | > 50 µM | < 4.30 | < 4.30 |  |
| COc1ccc(Br)c(-c2nc(Cc3c[nH]c4ccccc34)no2)c1 | 33.6 µM | 4.88 | 5.16 |  |
| Clc1ccc(-c2noc(Cc3c[nH]c4ccccc34)n2)cc1 | 42.8 µM | 4.65 | < 4.30 |  |
| Fc1ccccc1-c1nc(Cc2c[nH]c3ccccc23)no1 | > 50 µM | < 4.30 | < 4.30 |  |
| CCc1ccc(-c2nc(-c3cc(OC)c(OC)c(OC)c3)no2)cc1 | 31.3 µM | < 4.30 | < 4.30 |  |
| Fc1ccc(-c2noc(Cc3c[nH]c4ccccc34)n2)cc1 | 13.6 µM | 5.27 | 4.87 |  |
| N=C(N)NCCCCCNc1noc(Cc2c[nH]c3ccccc23)n1 |  |  |  | inhibition [4]: inactive |
| COc1cc(-c2noc(-c3ccccc3)n2)cc(OC)c1OC | > 50 µM | < 4.30 | < 4.30 |  |
| CCc1ccc(-c2noc(Cc3c[nH]c4ccccc34)n2)cc1 | 24.4 µM | 5.12 | 4.86 |  |
| COc1cc(-c2noc(Cc3c[nH]c4ccccc34)n2)cc(OC)c1OC | > 50 µM | < 4.30 | 5.55 |  |
| COc1cc(-c2noc(-c3ccc(NC(=O)OC(C)(C)C)cc3)n2)cc(OC)c1OC | 9.2 µM | 5.80 | 5.66 |  |
| COc1cc(/C(N)=N/OC(=O)Cc2c[nH]c3ccccc23)cc(OC)c1OC | 37.3 µM | 4.71 | 4.98 |  |
| COc1cc(-c2noc(C34CC5CC(CC(C5)C3)C4)n2)cc(OC)c1OC | 26.5 µM | 5.57 | 4.73 |  |
| COc1cccc(-c2nc(Cc3c[nH]c4ccccc34)no2)c1 | 18.4 µM | 4.73 | 4.95 |  |
| N=C(N)NCCCCNc1noc(Cc2c[nH]c3ccccc23)n1 |  |  |  | inhibition [4]: inactive |

| Structure (SMILES) | CC50 at 48 h [1] | pIC50 [2] | pIC50 [3] | further results |
| --- | --- | --- | --- | --- |
| COc1cc(-c2noc(C34CCC(NC(=O)OC(C)(C)C)(CC3)CC4)n2)cc(OC)c1OC | 12.7 µM | 5.60 | 5.44 |  |
| COc1cc(-c2noc(-c3ccc(N)cc3)n2)cc(OC)c1OC | > 50 µM | 6.10 | 5.77 | inhibition [5]: Active; Activity [6]: Active; Activity [7]: Active; Activity [8]: 19%; Activity [9]: 38.3%; Activity [10]: 52.2%; Activity [11]: Active; Activity [12]: Active; Activity [13]: Active; Flu intensity [14]: 6995; Flu intensity [15]: 6866; Flu intensity [16]: 5281 |
| COc1cc(-c2noc(C3CC4(C3)CC(F)(F)C4)n2)cc(OC)c1OC | 28.5 µM | 5.28 | 5.25 |  |
| COc1cc(-c2noc(-c3cccc(N)c3)n2)cc(OC)c1OC | 8.2 µM | 5.15 | 5.26 |  |
| COc1cc(-c2nc(Cc3c[nH]c4ccccc34)no2)cc(OC)c1OC | > 50 µM | 4.96 | 5.51 | inhibition [5]: Active; Activity [6]: Active; Activity [7]: Active; Activity [8]: 22%; Activity [9]: 48.6%; Activity [10]: 50.3%; Activity [11]: Active; Activity [12]: Active; Activity [13]: Active; Flu intensity [14]: 6814; Flu intensity [15]: 6134; Flu intensity [16]: 5640 |
| N=C(N)NCCNc1noc(Cc2c[nH]c3ccccc23)n1 |  |  |  | inhibition [4]: inactive |
| CCCCc1ccc(-c2nc(-c3cc(OC)c(OC)c(OC)c3)no2)cc1 | 21.2 µM | < 4.30 | 4.44 |  |
| COc1ccc(-c2nc(Cc3c[nH]c4ccccc34)no2)cc1 | > 50 µM | < 4.30 | < 4.30 |  |
| COc1ccc(OC)c(-c2nc(Cc3c[nH]c4ccccc34)no2)c1 | > 50 µM | < 4.30 | 5.08 |  |
| COc1ccc(-c2nc(Cc3c[nH]c4ccccc34)no2)c(OC)c1 | 9.3 µM | 5.07 | 5.33 |  |
| CCCCCCc1ccc(-c2nc(-c3cc(OC)c(OC)c(OC)c3)no2)cc1 | 25 µM | 4.62 | 4.64 |  |
| c1ccc(-c2noc(Cc3c[nH]c4ccccc34)n2)cc1 | > 50 µM | < 4.30 | < 4.30 |  |
| COc1cc(-c2noc(C34CCC(N)(CC3)CC4)n2)cc(OC)c1OC | 25.8 µM | 5.32 | 5.39 |  |
| Fc1ccc(-c2nc(Cc3c[nH]c4ccccc34)no2)c(C(F)(F)F)c1 | 40.6 µM | 4.80 | 5.01 |  |
| O=[N+]([O-])c1ccc(-c2noc(Cc3c[nH]c4ccccc34)n2)cc1 | > 50 µM | < 4.30 | < 4.30 |  |
| COc1ccccc1-c1nc(Cc2c[nH]c3ccccc23)no1 | 42.2 µM | 4.78 | 4.95 |  |
| COc1cc(-c2noc(-c3cc(OC)c(OC)c(OC)c3)n2)cc(OC)c1OC | > 50 µM | 5.26 | < 4.30 |  |
